Reference: ChEMBL document CHEMBL2346664, “Synthesis, characterization and in vitro anticancer evaluation of novel 1,2,4-triazolin-3-one derivatives” (2013)

Assays:
Type in all cases: functional
[1] = test system: SK-OV-3; experiment: Growth inhibition of human SKOV3 cells assessed as growth inhibition at 10 uM after 48 hrs by sulforhodamine B assay; conditions: SK-OV-3, 48 h, read-out: GI
[2] = test system: K562; experiment: Growth inhibition of human K562 cells assessed as cell growth at 10 '-5 M after 48 hrs by sulforhodamine B assay; conditions: K562, 48 h, read-out: Activity
[3] = test system: NCI-H460; experiment: Growth inhibition of human NCI-H460 cells assessed as cell growth at 10 '-7 M after 48 hrs by sulforhodamine B assay; conditions: NCI-H460, 48 h, read-out: Activity
[4] = test system: BT-549; experiment: Growth inhibition of human BT549 cells assessed as cell growth at 10 '-5 M after 48 hrs by sulforhodamine B assay; conditions: BT-549, 48 h, read-out: Activity
Procedure, shortened: (§1)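 Percent growth at each of the five concentrations of the 48 h continuous-exposure NCI SRB screen. Drug stocks were in DMSO at 400× the top final concentration and diluted in medium with gentamicin. Growth was calculated as [(Ti-Tz)/(C-Tz)]×100 when Ti ≥ Tz, or [(Ti-Tz)/Tz]×100 when Ti < Tz. Tz plates were fixed at drug addition; untreated wells served as control. Absorbance was read at 515 nm.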

[5] = test system: PC-3; experiment: Growth inhibition of human PC3 cells after 48 hrs by sulforhodamine B assay; conditions: PC-3, 48 h
[6] = test system: SF-539; experiment: Growth inhibition of human SF539 cells assessed as cell growth at 10 '-7 M after 48 hrs by sulforhodamine B assay; conditions: SF-539, 48 h, read-out: Activity
[7] = test system: KM12; experiment: Growth inhibition of human KM12 cells assessed as cell growth at 10 '-7 M after 48 hrs by sulforhodamine B assay; conditions: KM12, 48 h, read-out: Activity
[8] = test system: CAKI-1; experiment: Growth inhibition of human CAKI-1 cells assessed as cell growth at 10 '-4 M after 48 hrs by sulforhodamine B assay; conditions: CAKI-1, 48 h, read-out: Activity; procedure, shortened: as §1
[9] = test system: SR; experiment: Growth inhibition of human SR cells after 48 hrs by sulforhodamine B assay
[10] = test system: T47D; experiment: Growth inhibition of human T47D cells assessed as cell growth at 10 '-8 M after 48 hrs by sulforhodamine B assay; conditions: read-out: Activity
[11] = test system: MDA-MB-231; experiment: Growth inhibition of human MDA-MB-231 cells assessed as cell growth at 10 '-4 M after 48 hrs by sulforhodamine B assay; conditions: MDA-MB-231, 48 h, read-out: Activity
[12] = test system: M14; experiment: Growth inhibition of human M14 cells assessed as cell growth at 10 '-4 M after 48 hrs by sulforhodamine B assay; conditions: M14, 48 h, read-out: Activity
[13] = test system: UACC-62; experiment: Growth inhibition of human UACC62 cells assessed as cell growth at 10 '-5 M after 48 hrs by sulforhodamine B assay; conditions: UACC-62, 48 h, read-out: Activity
[14] = test system: HCT-15; experiment: Growth inhibition of human HCT15 cells assessed as cell growth at 10 '-5 M after 48 hrs by sulforhodamine B assay; conditions: HCT-15, 48 h, read-out: Activity
[15] = test system: NCI-H23; experiment: Growth inhibition of human NCI-H23 cells assessed as cell growth at 10 '-4 M after 48 hrs by sulforhodamine B assay; conditions: NCI-H23, 48 h, read-out: Activity
[16] = test system: K562; experiment: Growth inhibition of human K562 cells after 48 hrs by sulforhodamine B assay; conditions: K562, 48 h
Procedure, shortened: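 NCI 60-cell-line five-dose screen. Cells were plated at 5,000–40,000/well by doubling time and grown 24 h at 37 °C, 5% CO2. Time-zero plates were TCA-fixed. Drug from DMSO stock was tested at 0.01, 0.1, 1, 10 and 100 µM final for 48 h continuous exposure. Read-out was SRB at 515 nm. GI50 is the concentration giving 50% reduction in net protein increase versus untreated control.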

[17] = test system: U-251; experiment: Growth inhibition of human U251 cells assessed as growth inhibition at 10 uM after 48 hrs by sulforhodamine B assay; conditions: U-251, 48 h, read-out: GI
[18] = Growth inhibition of human […] cells assessed as cell growth at 10 uM after 48 hrs by sulforhodamine B assay; conditions: read-out: Activity
Procedure, shortened: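 NCI-60 primary screen at a single dose of 10^-5 M. Output is mean growth percent of treated cells relative to untreated controls, where values between 0 and 100 indicate growth inhibition and values below 0 indicate cytotoxicity. Cells were plated 24 h before drug, incubated 48 h at 37 °C, 5% CO2, and stained with SRB after TCA fixation. Suspension cells were fixed with 80% TCA (16% final).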

[19] = test system: K562; experiment: Growth inhibition of human K562 cells assessed as cell growth at 10 '-7 M after 48 hrs by sulforhodamine B assay; conditions: K562, 48 h, read-out: Activity
[20] = test system: MDA-MB-435; experiment: Growth inhibition of human MDA-MB-435 cells assessed as cell growth at 10 '-8 M after 48 hrs by sulforhodamine B assay; conditions: MDA-MB-435, 48 h, read-out: Activity
[21] = test system: OVCAR-3; experiment: Growth inhibition of human OVCAR3 cells assessed as cell growth at 10 '-4 M after 48 hrs by sulforhodamine B assay; conditions: OVCAR-3, 48 h, read-out: Activity
[22] = Growth inhibition of human HCC2998 cells assessed as growth inhibition at 10 uM after 48 hrs by sulforhodamine B assay; conditions: HCC 2998, 48 h, read-out: GI
[23] = test system: HCT-116; experiment: Growth inhibition of human HCT116 cells assessed as cell growth at 10 '-6 M after 48 hrs by sulforhodamine B assay; conditions: HCT-116, 48 h, read-out: Activity
[24] = test system: MCF7; experiment: Growth inhibition of human MCF7 cells assessed as cell growth at 10 '-7 M after 48 hrs by sulforhodamine B assay; conditions: MCF7, 48 h, read-out: Activity
[25] = test system: A498; experiment: Growth inhibition of human A498 cells after 48 hrs by sulforhodamine B assay; conditions: A498, 48 h
Procedure, shortened: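 NCI 60-cell-line five-dose screen at 0.01, 0.1, 1, 10 and 100 µM final. Cells were plated at 5,000–40,000/well and grown 24 h at 37 °C, 5% CO2, then exposed to drug continuously for 48 h. Adherent cells were fixed with cold TCA (10% final) and stained with SRB; absorbance read at 515 nm. GI50 is the concentration where [(Ti-Tz)/(C-Tz)]×100 = 50, with Tz plates fixed at drug addition.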

[26] = test system: OVCAR-5; experiment: Growth inhibition of human OVCAR5 cells assessed as cell growth at 10 '-5 M after 48 hrs by sulforhodamine B assay; conditions: OVCAR-5, 48 h, read-out: Activity
[27] = test system: SR; experiment: Growth inhibition of human SR cells assessed as cell growth at 10 '-8 M after 48 hrs by sulforhodamine B assay; conditions: read-out: Activity
[28] = read-out: LD50 (the source's name)

## Cc1cc(=O)oc2cc(OCCn3c(C)nn(-c4ccc(Cl)cc4)c3=O)ccc12
[1]
  inhibition of growth at 10 µM: 58.9%
[2]
  growth at 10 µM: 23%
[3]
  growth at 0.1 µM: 99%
[4]
  growth at 10 µM: 64%
[5]
  GI50: 8130 nM
  TGI: > 1000 nM
[5]; [28]
  CC50: > 1000 nM
[6]
  growth at 0.1 µM: 103%
[7]
  growth at 0.1 µM: 105%
[8]
  growth at 100 µM: 52%
[9]
  GI50: 4970 nM
  TGI: 6670 nM
[9]; [28]
  CC50: > 1000 nM
[10]
  growth at 0.01 µM: 98%
[11]
  growth at 100 µM: 11%
[12]
  growth at 100 µM: 28%
[13]
  growth at 10 µM: 24%
[14]
  growth at 10 µM: 20%
[15]
  growth at 100 µM: 19%
[16]
  GI50: 1290 nM
  TGI: > 1000 nM
[16]; [28]
  CC50: > 1000 nM
[17]
  inhibition of growth at 10 µM: 68.6%
[18]
  growth at 10 µM: 32.9%
[19]
  growth at 0.1 µM: 106%
[20]
  growth at 0.01 µM: 99%
[21]
  growth at 100 µM: -29%
[22]
  inhibition of growth at 10 µM: 53.3%
[23]
  growth at 1 µM: 86%
[24]
  growth at 0.1 µM: 93%
[25]
  GI50: 1130 nM
  TGI: 3190 nM
[25]; [28]
  CC50: > 1000 nM
[26]
  growth at 10 µM: 53%
[27]
  growth at 0.01 µM: 101%
